Columns and labels:
[1] = Drug metabolism in human cryopreserved hepatocytes assessed as metabolite M6 formation; type: ADME, cell-based, Hepatocyte
[2] = Drug metabolism in rat cryopreserved hepatocytes assessed as metabolite M4 formation; type: ADME, cell-based, Hepatocyte
[3] = Drug metabolism in cynomolgus monkey cryopreserved hepatocytes assessed as metabolite M5 formation; type: ADME, cell-based, Macaca fascicularis, Hepatocyte
[4] = Ratio of unbound brain to plasma concentration in dog at 3 mg/kg, iv or po at 2 hrs post dose; type: ADME, organism-based, Canis lupus familiaris
In short: (§1)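 CNS penetration in dog by terminal study at 2.0 hr. Brain:plasma Kp, Kp,uu and unbound CSF:plasma ratio determined.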

[5] = target: T1, Muscarinic acetylcholine receptor M4 (Homo sapiens, UniProt P08173); test: Positive allosteric modulation of human M4 receptor expressed in CHO cells coexpressing Gqi5 assessed as increase in acetylcholine-induced calcium mobilization; type: functional, cell-based; settings: read-out: EC50
T1 sequence (P08173 whole entry): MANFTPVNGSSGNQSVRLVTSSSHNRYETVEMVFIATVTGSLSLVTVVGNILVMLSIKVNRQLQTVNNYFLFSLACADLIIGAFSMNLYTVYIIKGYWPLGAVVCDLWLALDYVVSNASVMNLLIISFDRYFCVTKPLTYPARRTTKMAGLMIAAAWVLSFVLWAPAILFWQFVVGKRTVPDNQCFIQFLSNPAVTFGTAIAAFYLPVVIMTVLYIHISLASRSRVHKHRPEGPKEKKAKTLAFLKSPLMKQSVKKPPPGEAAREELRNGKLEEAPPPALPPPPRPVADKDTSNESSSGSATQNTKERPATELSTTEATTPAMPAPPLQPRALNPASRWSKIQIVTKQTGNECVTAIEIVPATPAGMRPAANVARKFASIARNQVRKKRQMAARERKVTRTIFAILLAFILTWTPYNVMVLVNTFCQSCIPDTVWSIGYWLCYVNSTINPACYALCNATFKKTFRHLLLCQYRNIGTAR
In short: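 Calcium mobilization in CHO cells expressing hM4 with Gqi5. Compound added in presence of a fixed EC20 concentration of acetylcholine. Values are means of three independent experiments, each run in triplicate.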

Rattus norvegicus [6] = test: Elimination half-life in Sprague-Dawley rat at 0.1 to 1 mg/kg, iv; type: ADME, organism-based; settings: in vivo
[7] = Unbound brain concentration in rat; type: ADME, tissue-based
[8] = Drug metabolism in cynomolgus monkey cryopreserved hepatocytes assessed as metabolite M3 formation; type: ADME, cell-based, Macaca fascicularis, Hepatocyte
[9] = Drug metabolism in rat cryopreserved hepatocytes assessed as metabolite M3 formation; type: ADME, cell-based, Hepatocyte
[10] = Ratio of unbound CSF to plasma concentration in dog at 3 mg/kg, iv or po at 2 hrs post dose; type: ADME, organism-based, Canis lupus familiaris; in short: as §1
[11] = Drug metabolism in rat cryopreserved hepatocytes assessed as metabolite M6 formation; type: ADME, cell-based, Hepatocyte
[12] = Positive allosteric modulation of cynomolgus monkey M4 receptor assessed as increase in acetylcholine-induced calcium mobilization; set-up: species or system Macaca fascicularis
In short: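 M4 PAM concentration-response curves measured by calcium mobilization at the stated species' receptor. Potency reported as EC50/pEC50 and efficacy as % of acetylcholine maximum.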

[13] = Drug metabolism in cynomolgus monkey cryopreserved hepatocytes assessed as metabolite M4 formation; type: ADME, cell-based, Macaca fascicularis, Hepatocyte
[14] = Drug metabolism in human cryopreserved hepatocytes assessed as metabolite M5 formation; type: ADME, cell-based, Hepatocyte
[15] = Glutathione reactivity in human hepatic microsomes assessed as GSH-adduct formation; type: ADME, Liver, Microsome
Cytochrome P450 2C9 = Cytochrome P450 2C9 (Homo sapiens, UniProt P11712); test: Inhibition of CYP2C9 (unknown origin); type: ADME
Cytochrome P450 2C9, sequence (P11712 whole entry): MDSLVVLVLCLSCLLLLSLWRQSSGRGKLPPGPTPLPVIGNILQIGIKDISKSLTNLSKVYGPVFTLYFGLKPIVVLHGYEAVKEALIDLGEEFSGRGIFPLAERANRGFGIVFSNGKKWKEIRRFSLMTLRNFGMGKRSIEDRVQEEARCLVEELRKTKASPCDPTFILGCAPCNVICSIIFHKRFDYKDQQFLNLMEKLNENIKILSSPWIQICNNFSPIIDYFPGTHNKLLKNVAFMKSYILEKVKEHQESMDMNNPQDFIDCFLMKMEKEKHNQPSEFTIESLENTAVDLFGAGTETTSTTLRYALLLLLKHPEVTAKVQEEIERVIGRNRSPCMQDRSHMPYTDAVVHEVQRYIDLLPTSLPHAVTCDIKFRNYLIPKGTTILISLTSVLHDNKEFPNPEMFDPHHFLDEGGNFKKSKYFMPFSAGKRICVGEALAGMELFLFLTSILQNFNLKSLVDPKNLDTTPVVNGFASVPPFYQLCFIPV

[16] = Drug metabolism in dog cryopreserved hepatocytes assessed as metabolite M1 formation; type: ADME, cell-based, Canis lupus familiaris, Hepatocyte
[17] = target: Muscarinic acetylcholine receptor M2 (Rattus norvegicus, UniProt P10980); test: Activity at rat M2 receptor
Muscarinic acetylcholine receptor M2, sequence (P10980 whole entry): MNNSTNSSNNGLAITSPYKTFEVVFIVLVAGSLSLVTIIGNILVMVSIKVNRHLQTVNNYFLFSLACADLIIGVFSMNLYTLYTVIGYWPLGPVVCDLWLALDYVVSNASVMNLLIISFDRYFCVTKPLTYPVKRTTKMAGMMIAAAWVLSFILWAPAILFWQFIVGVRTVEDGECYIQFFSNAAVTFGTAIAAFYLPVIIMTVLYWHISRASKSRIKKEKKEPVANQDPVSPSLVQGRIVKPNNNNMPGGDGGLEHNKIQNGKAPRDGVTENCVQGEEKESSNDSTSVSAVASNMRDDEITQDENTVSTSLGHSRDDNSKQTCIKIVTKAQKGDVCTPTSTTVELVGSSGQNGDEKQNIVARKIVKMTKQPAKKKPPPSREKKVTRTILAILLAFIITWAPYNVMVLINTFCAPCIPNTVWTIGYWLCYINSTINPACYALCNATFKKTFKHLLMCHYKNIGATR

[18] = Drug metabolism in dog cryopreserved hepatocytes assessed as metabolite M5 formation; type: ADME, cell-based, Canis lupus familiaris, Hepatocyte
[19] = target: Muscarinic acetylcholine receptor M1 (Rattus norvegicus, UniProt P08482); test: Activity at rat M1 receptor
Muscarinic acetylcholine receptor M1 (Rattus norvegicus, UniProt P08482), sequence (P08482 whole entry): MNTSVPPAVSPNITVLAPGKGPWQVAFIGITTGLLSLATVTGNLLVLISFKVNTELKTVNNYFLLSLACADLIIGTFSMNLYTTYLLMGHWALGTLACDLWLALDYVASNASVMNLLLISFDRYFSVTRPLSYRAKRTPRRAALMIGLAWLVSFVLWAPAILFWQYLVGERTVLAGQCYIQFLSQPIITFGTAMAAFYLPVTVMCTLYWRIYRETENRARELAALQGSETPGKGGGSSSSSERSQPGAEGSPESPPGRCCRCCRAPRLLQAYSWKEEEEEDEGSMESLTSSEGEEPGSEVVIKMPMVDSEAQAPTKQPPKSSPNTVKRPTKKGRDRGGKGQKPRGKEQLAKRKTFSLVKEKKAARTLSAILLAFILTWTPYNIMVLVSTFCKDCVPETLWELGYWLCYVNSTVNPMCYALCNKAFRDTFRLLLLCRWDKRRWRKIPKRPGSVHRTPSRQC

[20] = Drug metabolism in rat cryopreserved hepatocytes assessed as metabolite M5 formation; type: ADME, cell-based, Hepatocyte
Cytochrome P450 3A4 = Cytochrome P450 3A4 (Homo sapiens, UniProt P08684); test: Inhibition of CYP3A4 (unknown origin); type: ADME
Cytochrome P450 3A4, sequence (P08684 whole entry): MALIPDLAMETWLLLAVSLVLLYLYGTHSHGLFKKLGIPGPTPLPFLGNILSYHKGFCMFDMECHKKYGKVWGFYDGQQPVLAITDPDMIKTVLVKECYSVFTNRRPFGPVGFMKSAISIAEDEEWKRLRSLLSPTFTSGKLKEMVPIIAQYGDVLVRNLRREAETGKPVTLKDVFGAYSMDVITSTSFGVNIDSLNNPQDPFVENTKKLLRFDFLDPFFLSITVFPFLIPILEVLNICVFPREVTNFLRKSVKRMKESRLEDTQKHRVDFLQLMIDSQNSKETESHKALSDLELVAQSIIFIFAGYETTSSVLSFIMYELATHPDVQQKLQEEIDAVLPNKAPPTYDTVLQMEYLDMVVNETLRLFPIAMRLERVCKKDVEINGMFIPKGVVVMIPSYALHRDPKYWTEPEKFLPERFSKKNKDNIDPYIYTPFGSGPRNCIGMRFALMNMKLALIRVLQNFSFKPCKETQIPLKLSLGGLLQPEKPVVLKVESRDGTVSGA

[21] = Drug metabolism in human cryopreserved hepatocytes assessed as metabolite M2 formation; type: ADME, cell-based, Hepatocyte
[22] = Aqueous solubility of the compound at pH 7.4; type: physicochemical; settings: buffer
Salmonella typhimurium [23] = test: Mutagenicity in Salmonella typhimurium TA98 by mini-Ames test; type: toxicity; settings: salmonella enterica subsp. enterica serovar typhimurium
In short: (§2)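 Mini-Ames mutagenicity assay in Salmonella typhimurium strains TA98 and TA100, run with and without S9 metabolic activation.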

[24] = Drug metabolism in cynomolgus monkey cryopreserved hepatocytes assessed as metabolite M8 formation; type: ADME, cell-based, Macaca fascicularis, Hepatocyte
Salmonella typhimurium [25] = test: Mutagenicity in Salmonella typhimurium TA100 in absence of S9 fraction by mini-Ames test; type: toxicity; settings: salmonella enterica subsp. enterica serovar typhimurium; in short: as §2
[26] = Brain to plasma permeability coefficient, Kp of the compound in Sprague-Dawley rat at 0.1 to 0.2 mg/kg, iv measured at 0.25 hrs post dose; type: ADME, organism-based
In short: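 Sprague-Dawley rats were dosed IV at 0.1–0.2 mg/kg, with brain and plasma sampled at 0.25 hr. Brain:plasma Kp was calculated, with Kp,uu where unbound fractions were available.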

[27] = Drug metabolism in rat cryopreserved hepatocytes assessed as metabolite M1 formation; type: ADME, cell-based, Hepatocyte
Salmonella typhimurium [28] = test: Mutagenicity in Salmonella typhimurium TA100 in presence of S9 fraction by mini-Ames test; type: toxicity; settings: salmonella enterica subsp. enterica serovar typhimurium; in short: as §2
Rattus norvegicus [29] = test: Volume of distribution at steady state […] in Sprague-Dawley rat at 0.1 to 1 mg/kg, iv; type: ADME, organism-based; settings: in vivo
In short: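 IV pharmacokinetics in Sprague-Dawley rats at 0.1–1.0 mg/kg. CLp, elimination t½ and Vss derived.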

[30] = Unbound plasma concentration in human; type: ADME, cell-free
[31] = Oral bioavailability in rat at 10 mg/kg; type: ADME, organism-based; settings: in vivo
In short: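 Rat oral bioavailability from a 10 mg/kg solution dose. Separately, the HCl salt was dosed as a suspension.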

CYP2B6 = CYP2B6 (Homo sapiens, UniProt P20813); test: Induction of CYP2B6 in cryopreserved human hepatocytes measured after 48 hrs; type: ADME, cell-based
CYP2B6, sequence (P20813 whole entry): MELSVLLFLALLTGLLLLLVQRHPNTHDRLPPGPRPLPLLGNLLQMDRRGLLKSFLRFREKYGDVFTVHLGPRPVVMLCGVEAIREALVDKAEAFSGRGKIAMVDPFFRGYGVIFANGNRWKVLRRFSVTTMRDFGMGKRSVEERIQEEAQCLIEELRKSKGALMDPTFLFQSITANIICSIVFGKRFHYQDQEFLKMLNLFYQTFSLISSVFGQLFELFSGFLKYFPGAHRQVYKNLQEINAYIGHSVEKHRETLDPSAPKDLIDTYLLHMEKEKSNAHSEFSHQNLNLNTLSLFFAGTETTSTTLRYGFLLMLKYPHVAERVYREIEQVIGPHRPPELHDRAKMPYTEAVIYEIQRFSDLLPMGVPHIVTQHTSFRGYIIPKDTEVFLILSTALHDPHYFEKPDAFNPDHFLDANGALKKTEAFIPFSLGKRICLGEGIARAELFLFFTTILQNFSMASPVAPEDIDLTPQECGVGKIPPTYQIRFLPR
In short: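 Cryopreserved human hepatocytes incubated for 48 hr, with enzyme activity as read-out. Induction expressed as EC50 and Emax.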

[32] = target: Muscarinic acetylcholine receptor M5 (Homo sapiens, UniProt P08912); test: Activity at human M5 receptor
Muscarinic acetylcholine receptor M5, sequence (P08912 whole entry): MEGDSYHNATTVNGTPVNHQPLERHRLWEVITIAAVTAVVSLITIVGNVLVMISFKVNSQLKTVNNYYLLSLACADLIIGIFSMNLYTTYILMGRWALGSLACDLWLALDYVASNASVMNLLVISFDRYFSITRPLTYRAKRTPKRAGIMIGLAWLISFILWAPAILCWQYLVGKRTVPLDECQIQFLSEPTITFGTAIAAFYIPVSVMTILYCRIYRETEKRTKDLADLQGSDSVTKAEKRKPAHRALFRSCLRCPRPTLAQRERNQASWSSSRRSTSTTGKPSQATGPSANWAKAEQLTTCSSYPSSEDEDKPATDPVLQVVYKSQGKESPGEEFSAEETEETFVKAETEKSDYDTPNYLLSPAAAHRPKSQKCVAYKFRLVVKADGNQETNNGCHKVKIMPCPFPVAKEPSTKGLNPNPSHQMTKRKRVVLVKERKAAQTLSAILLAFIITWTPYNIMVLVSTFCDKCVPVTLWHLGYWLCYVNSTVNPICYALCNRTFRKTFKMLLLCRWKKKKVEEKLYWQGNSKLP

[33] = Drug metabolism in human cryopreserved hepatocytes assessed as metabolite M3 formation; type: ADME, cell-based, Hepatocyte
[34] = Brain to plasma permeability coefficient, Kp of the compound in dog at 3 mg/kg, iv or po at 2 hrs post dose; type: ADME, organism-based, Canis lupus familiaris
In short: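 Dog terminal study, with brain, plasma and CSF collected at 2.0 hr. Brain:plasma Kp, Kp,uu and Ccsf:Cplasma,u were derived.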

[35] = Drug metabolism in human cryopreserved hepatocytes assessed as metabolite M4 formation; type: ADME, cell-based, Hepatocyte
[36] = target: Muscarinic acetylcholine receptor M1 (Homo sapiens, UniProt P11229); test: Activity at human M1 receptor
Muscarinic acetylcholine receptor M1 (Homo sapiens, UniProt P11229), sequence (P11229 whole entry): as the sequence (P08482 whole entry) above, with V5A, S254T, S309P, K320R, G337A, V413I counted along it

[37] = target: Voltage-gated inwardly rectifying potassium channel KCNH2 (Homo sapiens, UniProt Q12809); test: Inhibition of human ERG
Voltage-gated inwardly rectifying potassium channel KCNH2, sequence (Q12809 whole entry): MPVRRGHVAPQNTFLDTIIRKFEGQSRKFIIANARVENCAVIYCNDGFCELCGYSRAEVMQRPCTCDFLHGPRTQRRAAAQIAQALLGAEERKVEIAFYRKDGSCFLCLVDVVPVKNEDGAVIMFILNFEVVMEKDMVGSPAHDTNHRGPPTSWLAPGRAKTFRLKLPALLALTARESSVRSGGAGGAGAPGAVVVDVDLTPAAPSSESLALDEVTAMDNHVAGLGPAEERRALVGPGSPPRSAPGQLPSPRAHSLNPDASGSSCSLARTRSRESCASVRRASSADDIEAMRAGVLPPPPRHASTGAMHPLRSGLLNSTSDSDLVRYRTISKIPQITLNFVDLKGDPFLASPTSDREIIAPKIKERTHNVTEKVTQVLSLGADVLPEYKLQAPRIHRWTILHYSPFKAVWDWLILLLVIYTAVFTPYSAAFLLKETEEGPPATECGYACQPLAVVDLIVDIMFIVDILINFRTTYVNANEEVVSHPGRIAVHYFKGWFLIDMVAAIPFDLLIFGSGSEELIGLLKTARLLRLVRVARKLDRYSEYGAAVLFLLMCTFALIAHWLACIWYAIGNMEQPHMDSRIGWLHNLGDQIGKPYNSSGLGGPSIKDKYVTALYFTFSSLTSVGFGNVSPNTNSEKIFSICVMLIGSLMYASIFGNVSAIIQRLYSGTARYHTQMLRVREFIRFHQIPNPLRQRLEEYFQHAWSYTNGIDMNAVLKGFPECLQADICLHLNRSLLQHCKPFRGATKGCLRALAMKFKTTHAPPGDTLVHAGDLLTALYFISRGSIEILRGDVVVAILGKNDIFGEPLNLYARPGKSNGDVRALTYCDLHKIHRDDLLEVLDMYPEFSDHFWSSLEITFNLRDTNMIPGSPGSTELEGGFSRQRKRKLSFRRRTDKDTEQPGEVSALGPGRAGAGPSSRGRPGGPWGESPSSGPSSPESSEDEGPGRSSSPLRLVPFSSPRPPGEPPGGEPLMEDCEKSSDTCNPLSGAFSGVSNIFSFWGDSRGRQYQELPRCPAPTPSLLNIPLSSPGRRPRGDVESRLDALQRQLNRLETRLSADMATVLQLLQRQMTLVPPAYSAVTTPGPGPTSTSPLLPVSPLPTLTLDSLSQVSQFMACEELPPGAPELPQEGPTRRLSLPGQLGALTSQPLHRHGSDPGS

Cytochrome P450 2D6 = Cytochrome P450 2D6 (Homo sapiens, UniProt P10635); test: Inhibition of CYP2D6 (unknown origin); type: ADME
Cytochrome P450 2D6, sequence (P10635 whole entry): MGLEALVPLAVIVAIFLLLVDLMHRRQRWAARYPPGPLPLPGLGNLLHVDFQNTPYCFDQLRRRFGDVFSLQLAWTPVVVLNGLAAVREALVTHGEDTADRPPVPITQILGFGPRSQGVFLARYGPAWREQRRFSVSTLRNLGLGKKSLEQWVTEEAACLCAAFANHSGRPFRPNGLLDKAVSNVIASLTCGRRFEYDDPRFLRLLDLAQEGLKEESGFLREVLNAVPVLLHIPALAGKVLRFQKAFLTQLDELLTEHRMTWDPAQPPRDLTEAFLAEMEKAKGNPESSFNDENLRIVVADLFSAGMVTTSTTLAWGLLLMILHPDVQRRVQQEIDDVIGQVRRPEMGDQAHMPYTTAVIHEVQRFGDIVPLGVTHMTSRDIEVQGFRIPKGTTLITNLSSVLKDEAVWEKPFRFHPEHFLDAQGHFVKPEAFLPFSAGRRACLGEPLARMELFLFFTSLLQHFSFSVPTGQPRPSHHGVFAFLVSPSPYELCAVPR

[38] = Drug metabolism in cynomolgus monkey cryopreserved hepatocytes assessed as metabolite M6 formation; type: ADME, cell-based, Macaca fascicularis, Hepatocyte

Cc1nnc2sc(C(=O)NCc3ccc(-c4cccnc4F)cc3)c(N)c2c1C
Drug metabolism [1]: Metabolite_Detected
Drug metabolism [2]: Metabolite_Detected
Drug metabolism [3]: Metabolite_Detected
K(p,uu,brain) [4]: 2.6
EC50 [5]: 0.091 µM
beta t1/2 (Rattus norvegicus [6]): 2.7 h
fraction unbound [7]: 0.02
Drug metabolism [8]: Metabolite_Detected
Drug metabolism [9]: Metabolite_Detected
Kp uu at 2 h [10]: 4.8
Drug metabolism [11]: Metabolite_Detected
pEC50 [12]: 7.06
Drug metabolism [13]: Metabolite_Detected
Drug metabolism [14]: Metabolite_Detected
Activity [15]: Not Active
IC50 (Cytochrome P450 2C9): > 30 µM
Drug metabolism [16]: Metabolite_Detected
EC50 [17]: > 30 µM
Drug metabolism [18]: Metabolite_Detected
EC50 [19]: > 30 µM
Drug metabolism [20]: Metabolite_Detected
IC50 (Cytochrome P450 3A4): > 30 µM
Drug metabolism [21]: Metabolite_Detected
solubility [22]: < 0.5 µM
Activity (Salmonella typhimurium [23]): Non-Toxic
Drug metabolism [24]: Metabolite_Detected
Activity (Salmonella typhimurium [25]): Non-Toxic
Kp [26]: 0.11
Drug metabolism [27]: Metabolite_Detected
Activity (Salmonella typhimurium [28]): Non-Toxic
Vdss (Rattus norvegicus [29]): 0.34 L/kg
fraction unbound [30]: 0.011
bioavailability [31]: 61%
EC50 at 48 h (CYP2B6): > 50 µM
EC50 [32]: > 30 µM
Drug metabolism [33]: Metabolite_Detected
Kp [34]: 0.74
Drug metabolism [35]: Metabolite_Detected
EC50 [36]: > 30 µM
IC50 [37]: > 33 µM
IC50 (Cytochrome P450 2D6): 19 µM
Drug metabolism [38]: Metabolite_Detected

Reference: ChEMBL document CHEMBL4028836, “Optimization of M4 positive allosteric modulators (PAMs): The discovery of VU0476406, a non-human primate in vivo tool compound for translational pharmacology” (Bioorg Med Chem Lett, 2017)
